From publication PMC6868880 (ACS Omega, 2019)
Values after ≈ are worked out from the molar mass of the structure shown. Read-outs that look alike come from different tables or passages of the source. Each block holds one molecule with its values, some of them ahead of it. Where no end group is shown, it is not given here.

How the values were obtained:
Trichophyton rubrum = test: MIC, filamentous fungi, Trichophyton rubrum; assay type: cell-based; settings: ATCC28189, read-out: MIC Tr
How it was run: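 T. rubrum ATCC 28189 was grown on potato dextrose agar, and inocula were prepared in RPMI 1640 medium. MIC was determined following CLSI M38-A2 for filamentous fungi.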

Escherichia coli = test: MIC determination against bacteria; assay type: cell-based; settings: read-out: MIC Ec
Candida albicans [1] = settings: cited from earlier work
Candida albicans [2] = test: MIC, broth microdilution, Candida albicans; assay type: cell-based; settings: Table 5; CLSI M27-A3 with modifications, Lambert–Pearson plot; ATCC 24433
How it was run: (§1)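 Yeasts were precultured in liquid YPD at 37 °C, 70 rpm, for 24 hours. MIC was determined by CLSI M27-A3 broth microdilution, modified for turbidimetric detection. The assay used MOPS-buffered RPMI 1640 without sodium bicarbonate, with cell density read at 600 nm. MIC was derived from a Lambert–Pearson plot of cell density.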

Candida parapsilosis = test: MIC, broth microdilution, Candida parapsilosis; assay type: cell-based; settings: Table 5; CLSI M27-A3 with modifications, Lambert–Pearson plot; ATCC 22019
How it was run: as §1

Candida auris = test: MIC, broth microdilution, Candida auris; assay type: cell-based; settings: Table 5; CLSI M27-A3 with modifications, Lambert–Pearson plot; DSMZ-No. 21092
How it was run: as §1

Listeria monocytogenes = test: MIC determination, Listeria monocytogenes; assay type: cell-based; settings: Table 5; Mueller Hinton broth, CLSI M7A9 with modifications, triplicate; ATCC BAA-679/EGD-e
How it was run: (§2)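 Bacteria pre-cultured overnight at 37 °C/5% CO2 in culture medium as inoculum. MIC of test peptides determined by broth dilution in Mueller Hinton broth following CLSI M7A9 with modifications for bacteria. All tests run in triplicate.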

Pseudomonas aeruginosa = test: MIC determination, Pseudomonas aeruginosa; assay type: cell-based; settings: Table 5; Mueller Hinton broth, CLSI M7A9 with modifications, triplicate; ATCC 27853
How it was run: as §2

human erythrocytes = settings: cited from earlier work
rabbit erythrocytes = settings: cited from earlier work
mammalian cell line = settings: in vitro; cited from earlier work

MIC (Trichophyton rubrum): 0.125 µg/mL (≈ 0.135 µM)
Molecule: C[C@@H]1[C@H](O)[C@@H](C)/C=C/C=C/C=C/C=C/C=C/C=C/C=C/[C@H](O[C@@H]2O[C@H](C)[C@@H](O)[C@H](N)[C@@H]2O)C[C@@H]2O[C@](O)(C[C@@H](O)C[C@@H](O)[C@H](O)CC[C@@H](O)C[C@@H](O)CC(=O)O[C@H]1C)C[C@H](O)[C@H]2C(=O)O [amphotericin B]

MIC (Escherichia coli): 0.195 µg/mL (≈ 0.559 µM)
Molecule: CC1(C)S[C@@H]2[C@H](NC(=O)[C@H](N)c3ccccc3)C(=O)N2[C@H]1C(=O)O [ampicillin]

Molecule: OC(Cn1cncn1)(Cn1cncn1)c1ccc(F)cc1F [fluconazole]
MIC (Candida albicans [1]; against Candida albicans): 8 to 16 µg/mL

Molecule: SRSELIVHQRLF-NH2 [Cm-p5]
MIC C. albicans (Candida albicans [2]): 10 µg/mL
MIC C. parapsilosis (Candida parapsilosis): 32 µg/mL
MIC C. auris (Candida auris): 11 µg/mL
MIC Listeria monocytogenes (Listeria monocytogenes): >100 µg/mL
MIC Pseudomonas aeruginosa (Pseudomonas aeruginosa): >100 µg/mL
MIC (Candida albicans [1]; against C. albicans, native peptide): 10 µg/mL
fungistatic action, concentration range (Candida albicans [1]; against Candida albicans): 10 to 40 µg/mL
hemolytic activity (human erythrocytes): nonhemolytic
hemolytic activity (rabbit erythrocytes): nonhemolytic
toxicity against a mammalian cell line (mammalian cell line): did not exhibit any toxicity
